Measured values: ChEMBL document CHEMBL4007411, “Design, Synthesis, and Biological Evaluation of Coupled Bioactive Scaffolds as Potential Anticancer Agents for Dual Targeting of Dihydrofolate Reductase and Thioredoxin Reductase” (J Med Chem, 2017)
Activity calls are given as the source filed them. No cut-off for these calls is given here.

How the values were obtained:
[1] = biological target: T1, Thioredoxin reductase 1, cytoplasmic (Rattus norvegicus, UniProt O89049); experiment: Inhibition of […] thioredoxin reductase after 30 mins by DTNB reduction assay; conditions: read-out: IC50
T1 sequence (O89049 whole entry): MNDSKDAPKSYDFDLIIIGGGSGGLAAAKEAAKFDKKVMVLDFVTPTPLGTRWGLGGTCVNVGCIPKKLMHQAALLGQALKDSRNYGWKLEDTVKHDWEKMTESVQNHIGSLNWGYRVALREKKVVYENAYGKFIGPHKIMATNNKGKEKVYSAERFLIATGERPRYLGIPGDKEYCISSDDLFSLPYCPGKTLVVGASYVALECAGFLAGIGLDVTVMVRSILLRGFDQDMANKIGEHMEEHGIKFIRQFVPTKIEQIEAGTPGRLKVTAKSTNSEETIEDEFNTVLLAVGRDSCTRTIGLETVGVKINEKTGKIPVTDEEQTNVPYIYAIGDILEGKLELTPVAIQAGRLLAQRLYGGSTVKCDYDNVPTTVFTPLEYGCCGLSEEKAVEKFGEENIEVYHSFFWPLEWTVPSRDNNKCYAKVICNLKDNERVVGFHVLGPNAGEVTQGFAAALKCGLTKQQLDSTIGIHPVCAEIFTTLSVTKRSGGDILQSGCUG
How it was run: (§1)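 Rat liver TrxR at 2.1 units/ml preincubated with a range of test concentrations and 200 µM NADPH in 50 mM Tris-HCl, 1 mM EDTA, pH 7.5, at room temperature for 30 or 60 min. Equal volume of buffer with 5 mM DTNB and 200 µM NADPH then added. A412 followed over 2 min. Activity as % of vehicle Vmax; IC50 from log concentration plot.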

[2] = biological target: T1, Thioredoxin reductase 1, cytoplasmic; experiment: Inhibition of […] thioredoxin reductase after 60 mins by DTNB reduction assay; conditions: read-out: IC50; how it was run: as §1
[3] = biological target: T2, Dihydrofolate reductase (Homo sapiens) (UniProt P00374); conditions: 0.0001 to 1 uM
T2 sequence (whole entry): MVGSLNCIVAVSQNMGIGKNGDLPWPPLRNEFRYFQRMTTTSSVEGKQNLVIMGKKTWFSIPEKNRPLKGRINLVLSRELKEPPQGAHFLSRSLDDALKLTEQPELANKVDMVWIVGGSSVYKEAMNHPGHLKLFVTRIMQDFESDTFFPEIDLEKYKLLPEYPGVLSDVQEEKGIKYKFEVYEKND

[4] = biological target: T3, Thioredoxin reductase 1, cytoplasmic (Homo sapiens) (UniProt Q16881); experiment: Inhibition of thioredoxin reductase in human HCT116 cell lysate using thioredoxin as substrate at 0.001 to 1 uM after 16 hrs by end point insulin assay method
T3 sequence (whole entry): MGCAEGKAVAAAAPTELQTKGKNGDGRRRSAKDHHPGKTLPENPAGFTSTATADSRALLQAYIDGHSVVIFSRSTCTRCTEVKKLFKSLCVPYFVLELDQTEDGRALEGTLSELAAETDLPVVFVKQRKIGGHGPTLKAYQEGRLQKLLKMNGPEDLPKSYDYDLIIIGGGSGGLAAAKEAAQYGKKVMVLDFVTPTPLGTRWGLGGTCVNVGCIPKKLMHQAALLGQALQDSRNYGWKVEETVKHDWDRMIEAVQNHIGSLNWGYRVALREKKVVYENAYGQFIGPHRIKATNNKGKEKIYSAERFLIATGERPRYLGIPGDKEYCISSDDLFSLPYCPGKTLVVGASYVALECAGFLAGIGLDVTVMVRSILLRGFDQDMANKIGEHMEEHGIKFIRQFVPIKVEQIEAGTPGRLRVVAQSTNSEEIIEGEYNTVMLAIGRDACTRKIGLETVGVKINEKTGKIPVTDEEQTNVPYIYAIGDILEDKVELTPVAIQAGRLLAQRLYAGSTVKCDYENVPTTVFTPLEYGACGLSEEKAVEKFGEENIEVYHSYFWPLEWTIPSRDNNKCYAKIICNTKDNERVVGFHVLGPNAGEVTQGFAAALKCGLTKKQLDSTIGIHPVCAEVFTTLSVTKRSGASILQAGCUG

[5] = biological target: T3, Thioredoxin reductase 1, cytoplasmic (Homo sapiens); experiment: Inhibition of thioredoxin reductase in human HCT116 cell lysate using thioredoxin as substrate at 40 to 70 uM after 16 hrs by end point insulin assay method
How it was run: (§2)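 HCT116 cells treated 16 h at 0.001 to 1 µM or 40 to 70 µM, then lysed. Stopped with 1 mM DTNB and 240 µM NADPH in 6 M guanidine HCl and Tris pH 8.0, read at A412. Given as % of DMSO-treated cells. Mean of three experiments.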

[6] = biological target: T4, Dihydrofolate reductase (Homo sapiens, UniProt P00374); experiment: Inhibition of recombinant human DHFR assessed as reduction in conversion of DHF to THF measured every 30 secs for 6 mins by UV-Vis spectrophotometric method
T4 sequence (P00374 whole entry): T2 sequence (whole entry)

[7] = test system: HCT-116; experiment: Upregulation of DHFR protein levels in human HCT116 cell lysate at 40 to 70 uM after 16 hrs by Western blot analysis; format: functional, cell-based
How it was run: (§3)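 HCT116 plated at 1.5 x 10^6 per 100 mm plate, grown 48 h, then treated 16 h at 40 to 70 µM. Adherent and floating cells pooled and lysed in Triton X-100 buffer with protease inhibitors. Lysates cleared and protein measured by Bradford. Equal protein run on SDS-PAGE and blotted. DHFR or TrxR detected by ECL, β-actin antibody also used. Three independent experiments.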

[8] = biological target: T3, Thioredoxin reductase 1, cytoplasmic (Homo sapiens); experiment: Inhibition of thioredoxin reductase in human HCT116 cell lysate using thioredoxin as substrate after 16 hrs by end point insulin assay method; how it was run: as §2
[9] = biological target: T2, Dihydrofolate reductase (Homo sapiens); experiment: Inhibition of DHFR in human HCT116 cell lysate assessed as reduction in conversion of DHF to THF after 16 hrs
How it was run: (§4)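 HCT116 cells treated 16 h at 0.001 to 1 µM or 40 to 70 µM, then lysed. 400 µg lysate protein in PBS with 50 µM DHF and 200 µM NADPH, with matching controls containing 1 µM methotrexate. A340 decrease followed over 15 min at room temperature. MTX-sensitive rate given as % of DMSO-treated cells. Mean of three independent experiments.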

[10] = test system: HCT-116; experiment: Effect on thioredoxin reductase protein levels in human HCT116 cell lysate at 40 to 70 uM after 16 hrs by Western blot analysis; format: cell-based; conditions: hct-116, 16 h; how it was run: as §3
[11] = test system: MCF7; experiment: Antiproliferative activity against human MCF7 cells after 72 hrs by MTT assay; format: functional; conditions: MCF7, 72 h
How it was run: (§5)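 Cells kept in RPMI 1640 with 10% FBS, penicillin and streptomycin at 37°C and 5% CO2. Seeded at 1.0 x 10^4/well and left to adhere overnight. Serial dilutions made in medium from DMSO stocks. MTT at 400 µg/ml final for 4 h, read at T0 and after 72 h. Formazan dissolved in DMSO:glycine pH 10.5, A550. GI50 and LC50 interpolated from absorbance versus log concentration.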

[12] = biological target: T2, Dihydrofolate reductase (Homo sapiens); experiment: Inhibition of DHFR in human HCT116 cell lysate assessed as reduction in conversion of DHF to THF at 40 to 70 uM after 16 hrs; how it was run: as §4
[13] = test system: HCT-116; experiment: Antiproliferative activity against human HCT116 cells after 72 hrs by MTT assay; format: functional; conditions: HCT-116, 72 h; how it was run: as §5

inhibition [3] | inhibition [5] | Compound | IC50 [1] | IC50 [2] | inhibition [4] | IC50 [6] | Activity [7] | inhibition [8] | inhibition [9] | Activity [10] | GI50 [11] | LC50 (concentration killing 50% of cells present at T0) [11] | inhibition [12] | GI50 [13] | CC50 ([13]; read-out: LC50 (the source's name))
inactive | Active | O=C(/C=C/c1ccccc1)c1ccccc1 [CHALCONE] | 46.4 µM | 26.7 µM | inactive | – | – | – | – | – | – | – | – | – | –
– | – | Cl.NC1=NC2(CCCC2)N(OCCCOc2cccc(C(=O)/C=C/c3ccccc3)c2)C(N)=N1 | 7.5 µM | 4.6 µM | inactive | 0.0061 µM | Active | Dose-dependent effect | Dose-dependent effect | Non-Toxic | 0.08 µM | 11.2 µM | Active | 0.026 µM | 14.1 µM
